Drawing on PubChem BioAssay AID602174 (The Scripps Research Institute Molecular Screening Center, 2012), this text covers proliferation change for ten compounds.

The experiment deals with MCF7 proliferation, sulforhodamine B absorbance. Description: MCF7 cell proliferation modulation, late-stage follow-up, counter-screen for AHR activator project, absorbance (AID 602174). To be noted: at 10 µM. In outline:
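System: MCF7 cells; input: 2,000 MCF7 cells seeded per well; medium: alpha-MEM plus 10% FBS; schedule: 24 h post-seeding before treatment, then 8–10 day compound exposure at 37 °C; technique: SRB absorbance, 490 nm with 650 nm background subtracted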

As to `COc1ccc(NC(=O)c2cccc3c(Br)cccc23)cc1`, the proliferation change was -59.5%.
The result for `Cc1nnc(N2C(=O)c3cccc4c([N+](=O)[O-])ccc(c34)C2=O)s1` reads -79%; that for `Cc1c(-c2ccn[nH]2)cc(NC(=O)c2ccc(Cl)cc2)c(=O)n1N`, -73%; that for `Cn1c(C(=O)N2CCC(C(N)=O)CC2)cc2cc(Cl)ccc21`, -49.2%.
The result for `CCOc1ccc(-c2cc(C)n3nc(C(N)=O)cc3n2)cc1` reads -20.5%.
With `Cc1ccc(-c2cc(-c3cccs3)[nH]n2)c(O)c1`, the proliferation change is -98.1%.
For the compound `Cc1csc(SCC(=O)Nc2ccc(Cl)cn2)n1`, the proliferation change was -63.2%.
The result for `COc1ccccc1NC(=O)c1ccc(C(=O)Nc2ccccc2OC)nc1` reads -90.8%.
The result for `CCOC(=O)Cc1cc(-c2ccc(O)cc2)nc2ccc3ccccc3c12` reads -84.8%; that for `Cc1nc(N)nc(Nc2ccc(Cl)cc2)c1Br`, -86.8%.
